Data as given in ChEMBL document CHEMBL1142894, “Preparation of 5-aryl-3-alkylthio-l,2,4-triazoles and corresponding sulfones with antiinflammatory-analgesic activity” (Bioorg Med Chem, 2007).
The source made the active and inactive calls. No cut-off for these calls is given here.

Legend:
Mus musculus [1] = experiment: Antiinflammatory activity against carrageenan-induced paw edema in Swiss albino mouse assessed as swelling thickness at 100 mg/kg, po after 90 mins; format: functional
In short: (§1)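 Oral dosing in 0.5% CMC; vehicle to controls. Then carrageenan (0.5 mg/25 ll, freshly suspended in 154 mM saline) injected into the right hind paw subplantar tissue; saline into the left paw. Right-left footpad thickness difference measured by dial gauge calliper every 90 min over 6 h. Inhibition % is relative to vehicle control. n = 6; mean ± SEM.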

Mus musculus [2] = experiment: Antiinflammatory activity against carrageenan-induced paw edema in Swiss albino mouse assessed as swelling thickness at 100 mg/kg, po after 180 mins; format: functional; in short: as §1
Mus musculus [3] = experiment: Antiinflammatory activity against carrageenan-induced paw edema in Swiss albino mouse assessed as swelling thickness at 100 mg/kg, po after 270 mins; format: functional; in short: as §1
Mus musculus [4] = experiment: Antiinflammatory activity against carrageenan-induced paw edema in Swiss albino mouse assessed as swelling thickness at 100 mg/kg, po after 360 mins; format: functional; in short: as §1
Mus musculus [5] = experiment: Inhibition of carrageenan-induced paw edema in Swiss albino mouse at 100 mg/kg, po after 90 mins relative to control; format: functional; conditions: 1.5 h; in short: as §1
Mus musculus [6] = experiment: Inhibition of carrageenan-induced paw edema in Swiss albino mouse at 100 mg/kg, po after 180 mins relative to control; format: functional; conditions: 3 h; in short: as §1
Mus musculus [7] = experiment: Inhibition of carrageenan-induced paw edema in Swiss albino mouse at 100 mg/kg, po after 270 mins relative to control; format: functional; conditions: 4.5 h; in short: as §1
Mus musculus [8] = experiment: Inhibition of carrageenan-induced paw edema in Swiss albino mouse at 100 mg/kg, po after 360 mins relative to control; format: functional; conditions: 6 h; in short: as §1
Mus musculus [9] = experiment: Analgesic activity against p-benzoquinone-induced abdominal constriction in Swiss albino mouse assessed as number of writhings at 25 mg/kg, po; format: functional, Abdomen
In short: (§2)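 Test samples given orally in 0.5% CMC; vehicle to controls. 60 min later, 2.5% (v/v) p-benzoquinone in distilled water, 0.1 ml/10 g, given i.p. Mice housed singly; writhes counted for 15 min starting 5 min after injection. Activity is % change from vehicle controls. n = 6; mean ± SEM.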

Mus musculus [10] = experiment: Analgesic activity against p-benzoquinone-induced abdominal constriction in Swiss albino mouse assessed as number of writhings at 50 mg/kg, po; format: functional, Abdomen; in short: as §2
Mus musculus [11] = experiment: Analgesic activity against p-benzoquinone-induced abdominal constriction in Swiss albino mouse assessed as number of writhings at 100 mg/kg, po; format: functional, Abdomen; in short: as §2
Mus musculus [12] = experiment: Analgesic activity against p-benzoquinone-induced abdominal constriction in Swiss albino mouse assessed as number of writhings at 200 mg/kg, po; format: functional, Abdomen; in short: as §2
Mus musculus [13] = experiment: Inhibition of p-benzoquinone-induced writhing in Swiss albino mouse at 25 mg/kg, po relative to control; format: functional
In short: (§3)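 Mice, n = 6 per group, dosed orally with a suspension in 0.5% sodium CMC. 60 min later, 0.1 ml/10 g of 2.5% […] p-benzoquinone in distilled water given ip. Abdominal writhes counted per animal for 15 min, starting 5 min after injection. Expressed as % change in mean writhing count versus vehicle controls.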

Mus musculus [14] = experiment: Inhibition of p-benzoquinone-induced writhing in Swiss albino mouse at 50 mg/kg, po relative to control; format: functional; in short: as §3
Mus musculus [15] = experiment: Inhibition of p-benzoquinone-induced writhing in Swiss albino mouse at 100 mg/kg, po relative to control; format: functional; in short: as §3
Mus musculus [16] = experiment: Inhibition of p-benzoquinone-induced writhing in Swiss albino mouse at 200 mg/kg, po relative to control; format: functional; in short: as §3
Mus musculus [17] = experiment: Gastric-ulcerogenic effect in Swiss albino mouse assessed as lesions at 25 mg/kg, po; format: functional, organism-based; parameters: dose 25 mg/kg
In short: (§4)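 Mice killed under deep ether anesthesia 3 h after the writhing test; the oral dose in 0.5% CMC was the one used in that test. Stomachs removed, opened along the great curvature and examined under a dissecting microscope for lesions or bleeding. Reported as ratio of ulceration; n = 6.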

Mus musculus [18] = experiment: Gastric-ulcerogenic effect in Swiss albino mouse assessed as lesions at 50 mg/kg, po; format: functional, organism-based; parameters: dose 50 mg/kg; in short: as §4
Mus musculus [19] = experiment: Antiinflammatory activity against carrageenan-induced paw edema in Swiss albino mouse assessed as swelling thickness at 25 mg/kg, po after 90 mins; format: functional; in short: as §1
Mus musculus [20] = experiment: Antiinflammatory activity against carrageenan-induced paw edema in Swiss albino mouse assessed as swelling thickness at 25 mg/kg, po after 180 mins; format: functional; in short: as §1
Mus musculus [21] = experiment: Antiinflammatory activity against carrageenan-induced paw edema in Swiss albino mouse assessed as swelling thickness at 25 mg/kg, po after 270 mins; format: functional; in short: as §1
Mus musculus [22] = experiment: Antiinflammatory activity against carrageenan-induced paw edema in Swiss albino mouse assessed as swelling thickness at 25 mg/kg, po after 360 mins; format: functional; in short: as §1
Mus musculus [23] = experiment: Antiinflammatory activity against carrageenan-induced paw edema in Swiss albino mouse assessed as swelling thickness at 50 mg/kg, po after 180 mins; format: functional; in short: as §1
Mus musculus [24] = experiment: Antiinflammatory activity against carrageenan-induced paw edema in Swiss albino mouse assessed as swelling thickness at 50 mg/kg, po after 270 mins; format: functional; in short: as §1
Mus musculus [25] = experiment: Antiinflammatory activity against carrageenan-induced paw edema in Swiss albino mouse assessed as swelling thickness at 50 mg/kg, po after 360 mins; format: functional; in short: as §1
Mus musculus [26] = experiment: Antiinflammatory activity against carrageenan-induced paw edema in Swiss albino mouse assessed as swelling thickness at 200 mg/kg, po after 90 mins; format: functional; in short: as §1
Mus musculus [27] = experiment: Antiinflammatory activity against carrageenan-induced paw edema in Swiss albino mouse assessed as swelling thickness at 200 mg/kg, po after 180 mins; format: functional; in short: as §1
Mus musculus [28] = experiment: Antiinflammatory activity against carrageenan-induced paw edema in Swiss albino mouse assessed as swelling thickness at 200 mg/kg, po after 270 mins; format: functional; in short: as §1
Mus musculus [29] = experiment: Antiinflammatory activity against carrageenan-induced paw edema in Swiss albino mouse assessed as swelling thickness at 200 mg/kg, po after 360 mins; format: functional; in short: as §1
Mus musculus [30] = experiment: Inhibition of carrageenan-induced paw edema in Swiss albino mouse at 25 mg/kg, po after 90 mins relative to control; format: functional; conditions: 1.5 h; in short: as §1
Mus musculus [31] = experiment: Inhibition of carrageenan-induced paw edema in Swiss albino mouse at 25 mg/kg, po after 180 mins relative to control; format: functional; conditions: 3 h; in short: as §1
Mus musculus [32] = experiment: Inhibition of carrageenan-induced paw edema in Swiss albino mouse at 25 mg/kg, po after 270 mins relative to control; format: functional; conditions: 4.5 h; in short: as §1
Mus musculus [33] = experiment: Inhibition of carrageenan-induced paw edema in Swiss albino mouse at 25 mg/kg, po after 360 mins relative to control; format: functional; conditions: 6 h; in short: as §1
Mus musculus [34] = experiment: Inhibition of carrageenan-induced paw edema in Swiss albino mouse at 50 mg/kg, po after 90 mins relative to control; format: functional; conditions: 1.5 h
In short: (§5)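 Mice, n = 6 per group. Test agent given orally as a suspension in 0.5% sodium CMC in distilled water; controls received vehicle only. Afterwards, 0.5 mg/25 ll carrageenan in saline (154 mM NaCl) injected subplantar into the right hind paw, saline into the left. Right-minus-left footpad thickness measured by dial gauge caliper every 90 min for 6 h. Inhibition is relative to vehicle-control group means.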

Mus musculus [35] = experiment: Inhibition of carrageenan-induced paw edema in Swiss albino mouse at 50 mg/kg, po after 180 mins relative to control; format: functional; conditions: 3 h; in short: as §1
Mus musculus [36] = experiment: Inhibition of carrageenan-induced paw edema in Swiss albino mouse at 50 mg/kg, po after 270 mins relative to control; format: functional; conditions: 4.5 h; in short: as §5
Mus musculus [37] = experiment: Inhibition of carrageenan-induced paw edema in Swiss albino mouse at 50 mg/kg, po after 360 mins relative to control; format: functional; conditions: 6 h; in short: as §5
Mus musculus [38] = experiment: Inhibition of carrageenan-induced paw edema in Swiss albino mouse at 200 mg/kg, po after 90 mins relative to control; format: functional; conditions: 1.5 h; in short: as §1
Mus musculus [39] = experiment: Inhibition of carrageenan-induced paw edema in Swiss albino mouse at 200 mg/kg, po after 180 mins relative to control; format: functional; conditions: 3 h; in short: as §1
Mus musculus [40] = experiment: Inhibition of carrageenan-induced paw edema in Swiss albino mouse at 200 mg/kg, po after 270 mins relative to control; format: functional; conditions: 4.5 h; in short: as §1
Mus musculus [41] = experiment: Inhibition of carrageenan-induced paw edema in Swiss albino mouse at 200 mg/kg, po after 360 mins relative to control; format: functional; conditions: 6 h; in short: as §1
Mus musculus [42] = experiment: Acute toxicity in Swiss albino mouse assessed as lethal effect at 25 mg/kg/day, po after 72 hrs; format: organism-based; parameters: route oral; conditions: in vivo
In short: (§6)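 Oral single dose suspended in 0.5% carboxymethylcellulose, given after a 24 h fast; food and water returned 1 h after dosing. Vehicle-only controls. Mice observed at 1 h, then once daily for 72 h, for toxic signs and mortality.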

Mus musculus [43] = experiment: Acute toxicity in Swiss albino mouse assessed as lethal effect at 50 mg/kg/day, po after 72 hrs; format: organism-based; parameters: route oral; conditions: in vivo; in short: as §6
Mus musculus [44] = experiment: Acute toxicity in Swiss albino mouse assessed as lethal effect at 100 mg/kg/day, po after 72 hrs; format: organism-based; parameters: route oral; conditions: in vivo; in short: as §6
Mus musculus [45] = experiment: Acute toxicity in Swiss albino mouse assessed as lethal effect at 200 mg/kg/day, po after 72 hrs; format: organism-based; parameters: route oral; conditions: in vivo; in short: as §6
Mus musculus [46] = experiment: Antiinflammatory activity against carrageenan-induced paw edema in Swiss albino mouse assessed as swelling thickness at 50 mg/kg, po after 90 mins; format: functional; in short: as §1

For `CS(=O)(=O)c1nc(-c2ccccc2Cl)n[nH]1`, the Activity (Mus musculus [1]) was 35 10^-2mm, the Activity (Mus musculus [2]) was 39 10^-2mm and the Activity (Mus musculus [3]) was 41.3 10^-2mm. For the same compound, the Activity (Mus musculus [4]) was 44.5 10^-2mm, the inhibition in vivo at 100 mg/kg (Mus musculus [5]) was 21.9% and the inhibition in vivo at 100 mg/kg (Mus musculus [6]) was 24.3%. For the same compound, the inhibition in vivo at 100 mg/kg (Mus musculus [7]) was 29.8%, the inhibition in vivo at 100 mg/kg (Mus musculus [8]) was 35.3% and the Activity (Mus musculus [9]) was 40.1. It also gave an Activity (Mus musculus [10]) of 30.4, an Activity (Mus musculus [11]) of 32.2 and an Activity (Mus musculus [12]) of 45.3. For the same compound, the inhibition in vivo at 25 mg/kg (Mus musculus [13]) was 21.9%, the inhibition in vivo at 50 mg/kg (Mus musculus [14]) was 40.9% and the inhibition in vivo at 100 mg/kg (Mus musculus [15]) was 31.9%. The inhibition in vivo at 200 mg/kg (Mus musculus [16]) was 11.9%, the Activity (Mus musculus [17]) was “Active” and the Activity (Mus musculus [18]) was “Active”. The Activity (Mus musculus [19]) was 49.1 10^-2mm, the Activity (Mus musculus [20]) was 56.9 10^-2mm and the Activity (Mus musculus [21]) was 60.2 10^-2mm. For the same compound, the Activity (Mus musculus [22]) was 67.1 10^-2mm, the Activity (Mus musculus [23]) was 41.2 10^-2mm and the Activity (Mus musculus [24]) was 43.1 10^-2mm. The Activity (Mus musculus [25]) was 45.5 10^-2mm, the Activity (Mus musculus [26]) was 49.8 10^-2mm and the Activity (Mus musculus [27]) was 54.6 10^-2mm. The Activity (Mus musculus [28]) was 59.8 10^-2mm, the Activity (Mus musculus [29]) was 65.1 10^-2mm and the inhibition in vivo at 25 mg/kg (Mus musculus [30]) was 7.7%. For the same compound, the inhibition in vivo at 25 mg/kg (Mus musculus [31]) was 4.2%, the inhibition in vivo at 25 mg/kg (Mus musculus [32]) was 7.1% and the inhibition in vivo at 25 mg/kg (Mus musculus [33]) was 6.8%. For the same compound, the inhibition in vivo at 50 mg/kg (Mus musculus [34]) was 26.5%, the inhibition in vivo at 50 mg/kg (Mus musculus [35]) was 30.6% and the inhibition in vivo at 50 mg/kg (Mus musculus [36]) was 33.5%. The inhibition in vivo at 50 mg/kg (Mus musculus [37]) was 36.8%, the inhibition in vivo at 200 mg/kg (Mus musculus [38]) was 6.4% and the inhibition in vivo at 200 mg/kg (Mus musculus [39]) was 8.1%. For the same compound, the inhibition in vivo at 200 mg/kg (Mus musculus [40]) was 7.7%, the inhibition in vivo at 200 mg/kg (Mus musculus [41]) was 9.6% and the Activity (Mus musculus [42]) was “Non-toxic”. The Activity (Mus musculus [43]) was “Non-toxic”, the Activity (Mus musculus [44]) was “Non-toxic” and the Activity (Mus musculus [45]) was “Non-toxic”. For the same compound, the Activity (Mus musculus [46]) was 39.1 10^-2mm.
